{
  "source": "ChEMBL document CHEMBL3808334",
  "about": "“Synthesis and in vitro evaluation of novel triazine analogues as anticancer agents and their interaction studies with bovine serum albumin” (Eur J Med Chem, 2016)",
  "assay_type_in_all_cases": "functional",
  "key": {"[1]": {"assay": "Growth inhibition of human HL-60(TB) cells assessed as cell growth at 10^-6 M incubated for 48 hrs by sulforhodamine B assay", "conditions": "HL-60, 48 h, read-out: Activity", "outline": "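Cells plated at 5,000–40,000/well according to doubling time and preincubated 24 h at 37 °C, 5% CO₂, with time-zero plates TCA-fixed. Drugs were kept as DMSO concentrates at 400× the top concentration and diluted in medium with 50 µg/ml gentamicin. Five 10-fold or ½-log dilutions were run for 48 h, followed by SRB staining and A515. Percent growth = (Ti−Tz)/(C−Tz)×100, or (Ti−Tz)/Tz×100 when Ti<Tz.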"}, "CCRF-CEM": {"tested_on": "CCRF-CEM", "assay": "Growth inhibition of human CCRF-CEM cells incubated for 48 hrs by sulforhodamine B assay", "outline": "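Leukemia line in the five-dose format: five concentrations from 10-fold or ½-log serial dilutions. Plated at 5,000–40,000 cells per well, preincubated 24 h, then compound added for 48 h at 37 °C, 5% CO₂. Sulforhodamine B absorbance read at 515 nm. Growth is computed against time-zero (Tz) and control (C) readings; GI₅₀ is where [(Ti−Tz)/(C−Tz)]×100 = 50.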"}, "M14 [2]": {"tested_on": "M14", "assay": "Growth inhibition of human M14 cells assessed as cell growth at 10 uM incubated for 48 hrs by sulforhodamine B assay", "conditions": "M14, 48 h, read-out: Activity"}, "A498": {"tested_on": "A498", "assay": "Growth inhibition of human A498 cells assessed as cell growth at 10^-4 M incubated for 48 hrs by sulforhodamine B assay", "conditions": "A498, 48 h, read-out: Activity", "outline": "(§1)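 Five-dose assay: five concentrations from 10-fold or ½-log serial dilutions. Cells are plated at 5,000–40,000 per well according to doubling time, grown 24 h, then exposed 48 h at 37 °C, 5% CO₂. Fixed with cold 50% TCA (final addition) for 60 min at 4 °C and stained with 0.4% SRB in 1% acetic acid. Bound dye is solubilized in 10 mM Tris base and read at 515 nm. GI₅₀ is where [(Ti−Tz)/(C−Tz)]×100 = 50, with a time-zero plate as Tz.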"}, "[3]": {"assay": "Growth inhibition of human IGROV1 cells assessed as cell growth at 10 uM incubated for 48 hrs by sulforhodamine B assay", "conditions": "IGROV-1, 48 h, read-out: Activity"}, "T47D": {"tested_on": "T47D", "assay": "Growth inhibition of human T47D cells assessed as cell growth at 10^-5 M incubated for 48 hrs by sulforhodamine B assay", "conditions": "read-out: Activity"}, "[4]": {"assay": "Growth inhibition of human OVCAR5 cells incubated for 48 hrs by sulforhodamine B assay", "conditions": "OVCAR-5, 48 h", "outline": "(§2)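 Cells were plated at 5,000–40,000 per well according to doubling time and preincubated 24 h at 37 °C in 5% CO2; time-zero plates were then TCA-fixed. Five concentrations (10-fold or ½-log dilutions, DMSO stock) were incubated 48 h. Cells were TCA-fixed, stained with 0.4% SRB and read at 515 nm. GI50 was taken where [(Ti−Tz)/(C−Tz)]×100 = 50.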"}, "EKVX": {"tested_on": "EKVX", "assay": "Growth inhibition of human EKVX cells assessed as cell growth at 10^-7 M incubated for 48 hrs by sulforhodamine B assay", "conditions": "read-out: Activity", "outline": "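Cells seeded at 5,000–40,000/well according to doubling time and preincubated 24 h at 37 °C, 5% CO2. Time-zero plates were TCA-fixed. DMSO concentrate was diluted in medium with 50 µg/ml gentamicin to give five concentrations (10-fold or ½ log steps), then exposed 48 h. Cells were TCA-fixed, stained with 0.4% SRB and read at 515 nm. Percent growth was taken against time-zero and control; GI50, TGI and LC50 derived.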"}, "[5]": {"assay": "Growth inhibition of human SF268 cells assessed as cell growth at 10^-6 M incubated for 48 hrs by sulforhodamine B assay", "conditions": "SF-268, 48 h, read-out: Activity"}, "[6]": {"assay": "Growth inhibition of human SKOV3 cells assessed as cell growth at 10^-8 M incubated for 48 hrs by sulforhodamine B assay", "conditions": "SK-OV-3, 48 h, read-out: Activity"}, "HT-29": {"tested_on": "HT-29", "assay": "Growth inhibition of human HT-29 cells incubated for 48 hrs by sulforhodamine B assay", "conditions": "HT-29, 48 h", "outline": "as §2"}, "[7]": {"assay": "Growth inhibition of human SKOV3 cells assessed as cell growth at 10^-6 M incubated for 48 hrs by sulforhodamine B assay", "conditions": "SK-OV-3, 48 h, read-out: Activity"}, "[8]": {"assay": "Growth inhibition of human MOLT4 cells incubated for 48 hrs by sulforhodamine B assay", "conditions": "MOLT-4, 48 h", "outline": "as §2"}, "M14 [9]": {"tested_on": "M14", "assay": "Growth inhibition of human M14 cells assessed as cell growth at 10^-6 M incubated for 48 hrs by sulforhodamine B assay", "conditions": "M14, 48 h, read-out: Activity"}, "NCI/ADR-RES": {"tested_on": "NCI/ADR-RES", "assay": "Growth inhibition of human NCI/ADR-RES cells assessed as cell growth at 10^-5 M incubated for 48 hrs by sulforhodamine B assay", "conditions": "read-out: Activity"}, "[10]": {"assay": "Growth inhibition of human SF295 cells assessed as cell growth at 10^-6 M incubated for 48 hrs by sulforhodamine B assay", "conditions": "SF-295, 48 h, read-out: Activity"}, "[11]": {"assay": "Growth inhibition of human HOP62 cells assessed as cell growth at 10^-8 M incubated for 48 hrs by sulforhodamine B assay", "conditions": "HOP-62, 48 h, read-out: Activity"}, "[12]": {"assay": "Growth inhibition of human BT549 cells assessed as cell growth at 10^-5 M incubated for 48 hrs by sulforhodamine B assay", "conditions": "BT-549, 48 h, read-out: Activity", "outline": "as §1"}, "SK-MEL-2": {"tested_on": "SK-MEL-2", "assay": "Growth inhibition of human SK-MEL-2 cells assessed as cell growth at 10^-6 M incubated for 48 hrs by sulforhodamine B assay", "conditions": "SK-MEL-2, 48 h, read-out: Activity"}, "[13]": {"assay": "Growth inhibition of human HOP92 cells assessed as cell growth at 10^-8 M incubated for 48 hrs by sulforhodamine B assay", "conditions": "HOP-92, 48 h, read-out: Activity"}, "NCI-H522": {"tested_on": "NCI-H522", "assay": "Growth inhibition of human NCI-H522 cells assessed as cell growth at 10^-7 M incubated for 48 hrs by sulforhodamine B assay", "conditions": "NCI-H522, 48 h, read-out: Activity"}, "[14]": {"assay": "Growth inhibition of human SF268 cells assessed as cell growth at 10 uM incubated for 48 hrs by sulforhodamine B assay", "conditions": "SF-268, 48 h, read-out: Activity"}},
  "data": [
    {"smiles": "Clc1ccc(-c2nc(Nc3ccc(-c4nc5ccccc5[nH]4)cc3)nc(N3CCOCC3)n2)cc1", "values": [
      {"measurement": "growth at 1 µM", "setting": "[1]", "result": -29, "unit": "%"},
      {"measurement": "GI50", "setting": "CCRF-CEM; read-out: GI50", "result": 0.259, "unit": "µM"},
      {"measurement": "TGI", "setting": "CCRF-CEM; read-out: TGI", "result": 0.687, "unit": "µM"},
      {"measurement": "GI50", "setting": "CCRF-CEM; read-out: pGI50 (converted)", "result": 0.257, "unit": "µM"},
      {"measurement": "TGI", "setting": "CCRF-CEM; read-out: pTGI (converted)", "result": 0.692, "unit": "µM"},
      {"measurement": "growth at 10 µM", "setting": "M14 [2]", "result": -82.6, "unit": "%"},
      {"measurement": "growth at 100 µM", "setting": "A498", "result": -48, "unit": "%"},
      {"measurement": "growth at 10 µM", "setting": "[3]", "result": -71.2, "unit": "%"},
      {"measurement": "growth at 10 µM", "setting": "T47D", "result": -62, "unit": "%"},
      {"measurement": "GI50", "setting": "[4]; read-out: GI50", "result": 0.505, "unit": "µM"},
      {"measurement": "TGI", "setting": "[4]; read-out: TGI", "result": 1.94, "unit": "µM"},
      {"measurement": "GI50", "setting": "[4]; read-out: pGI50 (converted)", "result": 0.501, "unit": "µM"},
      {"measurement": "TGI", "setting": "[4]; read-out: pTGI (converted)", "result": 1.95, "unit": "µM"},
      {"measurement": "growth at 0.1 µM", "setting": "EKVX", "result": 87, "unit": "%"},
      {"measurement": "growth at 1 µM", "setting": "[5]", "result": 3, "unit": "%"},
      {"measurement": "growth at 0.01 µM", "setting": "[6]", "result": 101, "unit": "%"},
      {"measurement": "GI50", "setting": "HT-29; read-out: GI50", "result": 0.228, "unit": "µM"},
      {"measurement": "TGI", "setting": "HT-29; read-out: TGI", "result": 0.523, "unit": "µM"},
      {"measurement": "GI50", "setting": "HT-29; read-out: pGI50 (converted)", "result": 0.229, "unit": "µM"},
      {"measurement": "TGI", "setting": "HT-29; read-out: pTGI (converted)", "result": 0.525, "unit": "µM"},
      {"measurement": "growth at 1 µM", "setting": "[7]", "result": 102, "unit": "%"},
      {"measurement": "GI50", "setting": "[8]; read-out: GI50", "result": 0.217, "unit": "µM"},
      {"measurement": "TGI", "setting": "[8]; read-out: TGI", "result": 0.573, "unit": "µM"},
      {"measurement": "GI50", "setting": "[8]; read-out: pGI50 (converted)", "result": 0.219, "unit": "µM"},
      {"measurement": "TGI", "setting": "[8]; read-out: pTGI (converted)", "result": 0.575, "unit": "µM"},
      {"measurement": "growth at 1 µM", "setting": "M14 [9]", "result": 18, "unit": "%"},
      {"measurement": "growth at 10 µM", "setting": "NCI/ADR-RES", "result": -72, "unit": "%"},
      {"measurement": "growth at 1 µM", "setting": "[10]", "result": 77, "unit": "%"},
      {"measurement": "growth at 0.01 µM", "setting": "[11]", "result": 91, "unit": "%"},
      {"measurement": "growth at 10 µM", "setting": "[12]", "result": -66, "unit": "%"},
      {"measurement": "growth at 1 µM", "setting": "SK-MEL-2", "result": 97, "unit": "%"},
      {"measurement": "growth at 0.01 µM", "setting": "[13]", "result": 90, "unit": "%"},
      {"measurement": "growth at 0.1 µM", "setting": "NCI-H522", "result": 95, "unit": "%"},
      {"measurement": "growth at 10 µM", "setting": "[14]", "result": -82.7, "unit": "%"}
    ]}
  ]
}
